Reference: ChEMBL document CHEMBL4350961, “Discovery of Pyrrolo[3,2- d]pyrimidin-4-one Derivatives as a New Class of Potent and Cell-Active Inhibitors of P300/CBP-Associated Factor Bromodomain” (J Med Chem, 2019)
Active and inactive are the calls of the source. The rule behind the calls is not given here.

Legend:
[1] = target: Platelet-derived growth factor receptor alpha (Homo sapiens) (UniProt P16234); test: Inhibition of recombinant human PDGFRalpha (550 to end residues) at 10 uM using poly(Glu, Tyr) 4:1 as substrate measured after 40 mins in presence of [gamma33P]ATP by scintillation counting method
[2] = target: Serine/threonine-protein kinase WNK4 (Homo sapiens) (UniProt Q96J92); test: Inhibition of human WNK4 using myelin basic protein as substrate measured after 120 mins in presence of [gamma33P]ATP by scintillation counting method
[3] = Cmax in Sprague-Dawley rat at 10 mg/kg, po administered via gavage by LC-MS/MS analysis; assay type: ADME, organism-based; set-up: dose 10 mg/kg, route oral; details: in vivo
Outline: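 Serial jugular-vein blood taken at set times, spun to plasma at 4 ℃, stored at -80 °C. Plasma extracted with acetonitrile containing internal standard, quantified by LC-MS/MS; noncompartmental fit.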

[4] = target: Serine/threonine-protein kinase PAK 1 (Homo sapiens) (UniProt Q13153); test: Inhibition of recombinant human PAK1 (150 to end residues) at 10 uM using RRRLSFAEPG as substrate measured after 40 mins in presence of [gamma33P]ATP by scintillation counting method
[5] = target: Homeodomain-interacting protein kinase 3 (Homo sapiens) (UniProt Q9H422); test: Inhibition of recombinant human HIPK3 (161 to 562 residues) at 10 uM using myelin basic protein as substrate measured after 40 mins in presence of [gamma33P]ATP by scintillation counting method
[6] = target: MAP/microtubule affinity-regulating kinase 4 (Homo sapiens) (UniProt Q96L34); test: Inhibition of recombinant full-length human MARK4 at 10 uM using KKKVSRSGLYRSPSMPENLNRPR as substrate measured after 40 mins in presence of [gamma33P]ATP by scintillation counting method
[7] = target: Tyrosine-protein kinase HCK (Homo sapiens) (UniProt P08631); test: Inhibition of recombinant human HCK (230 to 497 residues) at 10 uM using Cdc2 peptide as substrate measured after 40 mins in presence of [gamma33P]ATP by scintillation counting method
[8] = system: Hepatocyte growth factor receptor (Homo sapiens), P08581 [Y1230D]; test: Inhibition of recombinant human MET A1209G/V1290L/Y1248D mutant (974 to end residues) at 10 uM using KKKGQEEEYVFIE as substrate measured after 40 mins in presence of [gamma33P]ATP by scintillation counting method
[9] = target: Ephrin type-A receptor 4 (Homo sapiens) (UniProt P54764); test: Inhibition of recombinant human EphA4 (601 to 892 residues) at 10 uM using poly(Glu, Tyr) 4:1 as substrate measured after 40 mins in presence of [gamma33P]ATP by scintillation counting method
[10] = target: Casein kinase I isoform gamma-1 (Homo sapiens) (UniProt Q9HCP0); test: Inhibition of recombinant human CK1gamma1 (25 to 355 residues) at 10 uM using KRRRALS(p)VASLPGL as substrate measured after 40 mins in presence of [gamma33P]ATP by scintillation counting method
[11] = target: Protein kinase C epsilon type (Homo sapiens) (UniProt Q02156); test: Inhibition of recombinant human PKCepsilon (2 to end residues) at 10 uM using ERMRPRKRQGSVRRRV as substrate measured after 40 mins in presence of [gamma33P]ATP by scintillation counting method
[12] = target: PI3-kinase p110-alpha/p85-alpha (Homo sapiens) (UniProt P27986+P42336); test: Inhibition of recombinant full-length human PI3K p110alpha/p85alpha at 10 uM using phosphatidylinositol-4, 5-bisphosphate as substrate measured after 40 mins by fluorescence assay; assay type: protein-complex assay
[13] = target: Bromodomain and WD repeat-containing protein 1 (Homo sapiens) (UniProt Q9NSI6); test: Binding affinity to human partial length WDR9 bromodomain 2 (A1310 to E1430 residues) expressed in bacterial expression system at 1 uM by BROMOscan assay
Outline: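 Outsourced competition-binding profiling (BROMOscan) at a single concentration of 1 µM against 32 recombinant bromodomains; binding expressed as percentage of control.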

[14] = organism: Homo sapiens; test: Inhibition of recombinant full-length human AURKA I31F mutant at 10 uM using LRRASLG as substrate measured after 40 mins in presence of [gamma33P]ATP by scintillation counting method
[15] = target: Bromodomain-containing protein 3 (Homo sapiens) (UniProt Q15059); test: Binding affinity to human partial length BRD3 bromodomain 2 (G306 to P416 residues) expressed in bacterial expression system at 1 uM by BROMOscan assay
Outline: (§1)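 BROMOscan bromodomain cross-screen run by an outside service, compound at 1 µM against 32 recombinant bromodomains. Binding given as percent of control.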

[16] = target: Serine/threonine-protein kinase Nek6 (Homo sapiens) (UniProt Q9HC98); test: Inhibition of recombinant human NEK6 (2 to end residues) at 10 uM using FLAKSFGSPNRAYKK as substrate measured after 40 mins in presence of [gamma33P]ATP by scintillation counting method
[17] = target: Serine/threonine-protein kinase Nek11 (Homo sapiens) (UniProt Q8NG66); test: Inhibition of recombinant full-length human NEK11 at 10 uM using myelin basic protein as substrate measured after 40 mins in presence of [gamma33P]ATP by scintillation counting method
[18] = target: Protein polybromo-1 (Homo sapiens) (UniProt Q86U86); test: Binding affinity to human partial length PBRM1 bromodomain 5 (S645 to D766 residues) expressed in bacterial expression system at 1 uM by BROMOscan assay; outline: as §1
[19] = target: Serine/threonine-protein kinase 32A (Homo sapiens) (UniProt Q8WU08); test: Inhibition of recombinant full-length human STK32A at 10 uM using casein as substrate measured after 120 mins in presence of [gamma33P]ATP by scintillation counting method
[20] = target: cAMP-dependent protein kinase catalytic subunit PRKX (Homo sapiens) (UniProt P51817); test: Inhibition of recombinant full-length human PrKX at 10 uM using RRRLSFAEPG as substrate measured after 40 mins in presence of [gamma33P]ATP by scintillation counting method
[21] = target: Phosphatidylinositol 4-phosphate 5-kinase type-1 alpha (Homo sapiens) (UniProt Q99755); test: Inhibition of recombinant full-length human PIP5K1alpha at 10 uM using phosphatidylinositol 4-phosphate as substrate measured after 40 mins by HTRF assay
[22] = target: Serine/threonine-protein kinase SIK1 (Homo sapiens) (UniProt P57059); test: Inhibition of human SIK (1 to 281 residues) using AMARAASAAALARRR as substrate measured after 40 mins in presence of [gamma33P]ATP by scintillation counting method
Outline: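 Kinase panel of 422 kinases screened by Eurofins KinaseProfiler at a single test-compound concentration of 10 µM.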

[23] = target: Serine/threonine-protein kinase DCLK2 (Homo sapiens) (UniProt Q8N568); test: Inhibition of recombinant human DCAMKL2 (376 to end residues) at 10 uM using KKLNRTLSFAEPG as substrate measured after 40 mins in presence of [gamma33P]ATP by scintillation counting method
Sequence of Serine/threonine-protein kinase DCLK2 (Homo sapiens) (Q8N568 whole entry): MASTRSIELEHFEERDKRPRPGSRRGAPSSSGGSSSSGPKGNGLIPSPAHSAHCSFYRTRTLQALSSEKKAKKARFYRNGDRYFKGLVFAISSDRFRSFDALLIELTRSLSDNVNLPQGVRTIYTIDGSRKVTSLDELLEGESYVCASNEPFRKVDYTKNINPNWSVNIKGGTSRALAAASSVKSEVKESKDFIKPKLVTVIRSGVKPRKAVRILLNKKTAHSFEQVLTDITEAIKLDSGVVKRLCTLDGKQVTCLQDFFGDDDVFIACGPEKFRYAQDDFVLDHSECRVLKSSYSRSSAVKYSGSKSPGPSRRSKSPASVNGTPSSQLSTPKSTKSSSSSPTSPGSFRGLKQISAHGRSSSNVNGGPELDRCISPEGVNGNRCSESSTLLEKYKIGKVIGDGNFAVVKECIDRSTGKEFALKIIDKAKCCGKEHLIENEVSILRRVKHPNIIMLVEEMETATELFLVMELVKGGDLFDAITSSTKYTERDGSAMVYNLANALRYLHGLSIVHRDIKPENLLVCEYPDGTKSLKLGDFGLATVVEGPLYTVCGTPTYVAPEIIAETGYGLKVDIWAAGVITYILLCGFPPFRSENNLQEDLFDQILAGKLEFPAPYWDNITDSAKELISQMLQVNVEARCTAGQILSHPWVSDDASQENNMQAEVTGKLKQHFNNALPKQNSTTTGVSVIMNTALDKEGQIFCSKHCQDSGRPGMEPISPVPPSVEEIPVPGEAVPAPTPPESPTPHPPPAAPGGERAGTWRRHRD

Sequence of Bromodomain-containing protein 3 (Homo sapiens) (Q15059 2-726 limits assumed): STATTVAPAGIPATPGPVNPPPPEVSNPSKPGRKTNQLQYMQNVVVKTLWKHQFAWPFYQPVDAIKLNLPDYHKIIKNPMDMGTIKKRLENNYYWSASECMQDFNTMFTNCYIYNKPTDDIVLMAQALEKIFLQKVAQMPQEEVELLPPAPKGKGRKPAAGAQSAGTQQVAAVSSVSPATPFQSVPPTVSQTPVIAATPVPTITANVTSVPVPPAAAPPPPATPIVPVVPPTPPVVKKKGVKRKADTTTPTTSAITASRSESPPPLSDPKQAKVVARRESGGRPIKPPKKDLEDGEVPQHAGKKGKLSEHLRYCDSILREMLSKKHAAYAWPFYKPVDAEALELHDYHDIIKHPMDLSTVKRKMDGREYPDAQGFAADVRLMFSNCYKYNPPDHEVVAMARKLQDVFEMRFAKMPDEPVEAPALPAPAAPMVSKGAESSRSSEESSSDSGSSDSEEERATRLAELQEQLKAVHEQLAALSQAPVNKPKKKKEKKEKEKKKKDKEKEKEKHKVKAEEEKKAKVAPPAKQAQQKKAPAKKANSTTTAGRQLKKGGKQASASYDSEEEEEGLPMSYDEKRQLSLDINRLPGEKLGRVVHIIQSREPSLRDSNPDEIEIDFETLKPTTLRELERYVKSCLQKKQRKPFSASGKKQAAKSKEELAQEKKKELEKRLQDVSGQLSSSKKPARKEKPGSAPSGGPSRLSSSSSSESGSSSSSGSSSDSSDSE
Sequence of Protein kinase C epsilon type (Homo sapiens) (Q02156 whole entry, looked up): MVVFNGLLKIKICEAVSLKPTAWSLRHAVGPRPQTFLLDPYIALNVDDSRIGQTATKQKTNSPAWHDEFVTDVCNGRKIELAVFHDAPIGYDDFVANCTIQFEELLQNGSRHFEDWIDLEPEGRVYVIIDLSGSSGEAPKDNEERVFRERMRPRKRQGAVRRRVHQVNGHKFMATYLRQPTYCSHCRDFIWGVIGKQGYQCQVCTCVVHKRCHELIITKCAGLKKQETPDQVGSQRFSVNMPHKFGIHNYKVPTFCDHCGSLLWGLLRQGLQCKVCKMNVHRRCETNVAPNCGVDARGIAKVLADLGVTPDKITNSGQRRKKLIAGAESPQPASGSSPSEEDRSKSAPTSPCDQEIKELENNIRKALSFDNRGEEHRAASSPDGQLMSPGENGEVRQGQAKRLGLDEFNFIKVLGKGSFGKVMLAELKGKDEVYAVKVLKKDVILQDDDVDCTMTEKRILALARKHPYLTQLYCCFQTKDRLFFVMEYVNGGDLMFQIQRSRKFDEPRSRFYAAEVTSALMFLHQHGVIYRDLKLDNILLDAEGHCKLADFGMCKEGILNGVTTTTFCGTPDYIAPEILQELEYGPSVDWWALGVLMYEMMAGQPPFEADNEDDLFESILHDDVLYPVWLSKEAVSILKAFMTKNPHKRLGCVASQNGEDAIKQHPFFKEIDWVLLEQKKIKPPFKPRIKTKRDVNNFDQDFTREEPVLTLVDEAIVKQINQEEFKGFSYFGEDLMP
Sequence of Serine/threonine-protein kinase SIK1 (Homo sapiens) (P57059 whole entry, the tested form may be a part): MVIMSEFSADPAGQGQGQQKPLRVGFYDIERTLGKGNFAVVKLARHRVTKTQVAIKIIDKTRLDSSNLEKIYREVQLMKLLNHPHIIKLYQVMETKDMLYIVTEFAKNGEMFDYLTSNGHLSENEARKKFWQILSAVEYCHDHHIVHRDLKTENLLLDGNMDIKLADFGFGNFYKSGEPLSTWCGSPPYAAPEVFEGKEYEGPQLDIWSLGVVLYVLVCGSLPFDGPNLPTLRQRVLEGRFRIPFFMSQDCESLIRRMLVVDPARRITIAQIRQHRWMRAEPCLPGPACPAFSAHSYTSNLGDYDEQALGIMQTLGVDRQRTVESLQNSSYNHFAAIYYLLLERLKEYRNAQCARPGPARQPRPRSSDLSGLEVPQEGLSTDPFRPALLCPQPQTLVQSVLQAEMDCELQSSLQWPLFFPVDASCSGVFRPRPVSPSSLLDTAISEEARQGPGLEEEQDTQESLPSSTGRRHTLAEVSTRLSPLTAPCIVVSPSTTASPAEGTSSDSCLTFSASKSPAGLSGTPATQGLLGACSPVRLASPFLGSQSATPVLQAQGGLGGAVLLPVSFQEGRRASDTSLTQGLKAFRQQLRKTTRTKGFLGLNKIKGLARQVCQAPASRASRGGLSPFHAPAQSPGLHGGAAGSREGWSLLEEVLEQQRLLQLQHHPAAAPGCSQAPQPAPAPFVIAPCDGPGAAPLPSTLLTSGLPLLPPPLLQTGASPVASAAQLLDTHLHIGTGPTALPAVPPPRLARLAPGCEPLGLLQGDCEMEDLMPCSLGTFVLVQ
Sequence of Phosphatidylinositol 4-phosphate 5-kinase type-1 alpha (Homo sapiens) (Q99755 whole entry, the tested form may be a part): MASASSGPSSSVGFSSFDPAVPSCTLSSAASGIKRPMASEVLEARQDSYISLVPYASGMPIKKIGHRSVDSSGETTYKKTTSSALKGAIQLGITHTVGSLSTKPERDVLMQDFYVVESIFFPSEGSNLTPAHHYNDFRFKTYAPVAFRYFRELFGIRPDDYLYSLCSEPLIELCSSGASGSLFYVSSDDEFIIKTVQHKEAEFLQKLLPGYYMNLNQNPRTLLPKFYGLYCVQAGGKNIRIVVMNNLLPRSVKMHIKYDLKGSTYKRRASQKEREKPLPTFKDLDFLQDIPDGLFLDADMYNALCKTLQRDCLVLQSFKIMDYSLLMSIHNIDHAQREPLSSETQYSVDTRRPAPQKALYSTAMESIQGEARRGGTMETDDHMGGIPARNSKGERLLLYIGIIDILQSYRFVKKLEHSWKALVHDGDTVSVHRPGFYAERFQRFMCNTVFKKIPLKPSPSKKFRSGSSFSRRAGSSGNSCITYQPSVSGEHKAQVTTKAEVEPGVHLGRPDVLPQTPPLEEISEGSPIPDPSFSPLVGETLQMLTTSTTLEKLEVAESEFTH
Sequence of Platelet-derived growth factor receptor alpha (Homo sapiens) (P16234 whole entry): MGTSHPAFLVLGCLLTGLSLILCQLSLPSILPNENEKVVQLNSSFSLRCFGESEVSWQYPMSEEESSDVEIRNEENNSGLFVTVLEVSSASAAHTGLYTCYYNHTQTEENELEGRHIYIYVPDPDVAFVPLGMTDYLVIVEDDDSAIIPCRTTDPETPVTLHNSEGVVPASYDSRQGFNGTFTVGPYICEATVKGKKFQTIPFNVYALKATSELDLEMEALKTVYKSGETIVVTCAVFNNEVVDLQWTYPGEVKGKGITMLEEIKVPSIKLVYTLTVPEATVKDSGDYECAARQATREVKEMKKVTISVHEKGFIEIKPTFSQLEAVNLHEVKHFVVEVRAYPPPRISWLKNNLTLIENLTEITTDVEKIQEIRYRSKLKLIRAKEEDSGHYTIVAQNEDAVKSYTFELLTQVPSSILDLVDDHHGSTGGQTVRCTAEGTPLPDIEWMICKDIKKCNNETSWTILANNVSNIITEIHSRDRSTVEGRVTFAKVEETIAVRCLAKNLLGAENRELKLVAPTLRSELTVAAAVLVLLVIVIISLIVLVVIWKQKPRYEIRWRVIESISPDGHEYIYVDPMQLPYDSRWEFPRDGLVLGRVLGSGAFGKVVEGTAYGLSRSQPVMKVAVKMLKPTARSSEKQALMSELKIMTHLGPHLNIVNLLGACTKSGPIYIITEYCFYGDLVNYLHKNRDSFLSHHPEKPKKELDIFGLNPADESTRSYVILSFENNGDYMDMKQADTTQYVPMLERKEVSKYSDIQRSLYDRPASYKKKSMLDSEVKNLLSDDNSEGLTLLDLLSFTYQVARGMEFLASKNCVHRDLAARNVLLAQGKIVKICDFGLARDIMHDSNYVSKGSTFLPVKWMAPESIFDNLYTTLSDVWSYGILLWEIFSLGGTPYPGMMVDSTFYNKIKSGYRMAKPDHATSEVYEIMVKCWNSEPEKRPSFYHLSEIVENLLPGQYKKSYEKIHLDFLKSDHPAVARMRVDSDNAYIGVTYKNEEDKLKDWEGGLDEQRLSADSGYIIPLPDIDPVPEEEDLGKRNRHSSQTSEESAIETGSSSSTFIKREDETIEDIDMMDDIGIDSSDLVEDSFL
Sequence of Serine/threonine-protein kinase Nek6 (Homo sapiens) (Q9HC98 whole entry): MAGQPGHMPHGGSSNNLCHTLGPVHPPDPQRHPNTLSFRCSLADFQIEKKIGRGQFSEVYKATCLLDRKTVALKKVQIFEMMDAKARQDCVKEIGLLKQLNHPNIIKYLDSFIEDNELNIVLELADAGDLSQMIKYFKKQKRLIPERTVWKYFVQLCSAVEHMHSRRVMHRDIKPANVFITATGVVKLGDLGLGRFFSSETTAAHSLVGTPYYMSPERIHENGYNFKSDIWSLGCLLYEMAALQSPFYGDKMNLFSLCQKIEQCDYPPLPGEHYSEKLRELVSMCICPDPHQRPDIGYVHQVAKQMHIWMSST

CN1C[C@H](Nc2nc3cc[nH]c3c(=O)n2C)C[C@H](c2ccc3c(c2)OCCO3)C1
inhibition [1]: inactive
inhibition [2]: inactive
Cmax [3]: 1420 ng/mL
inhibition [4]: inactive
inhibition [5]: inactive
inhibition [6]: inactive
inhibition [7]: inactive
inhibition [8]: inactive
inhibition [9]: inactive
inhibition [10]: inactive
inhibition [11]: inactive
inhibition [12]: inactive
Activity [13]: inactive
inhibition [14]: inactive
Activity [15]: inactive
inhibition [16]: inactive
inhibition [17]: inactive
Activity [18]: inactive
inhibition [19]: inactive
inhibition [20]: inactive
inhibition [21]: inactive
inhibition [22]: inactive
inhibition [23]: inactive
